Measurements published in ChEMBL document CHEMBL1147738, “Potent and selective mitogen-activated protein kinase kinase (MEK) 1,2 inhibitors. 1. 4-(4-bromo-2-fluorophenylamino)-1- methylpyridin-2(1H)-ones” (J Med Chem, 2006).

Assays:
[1] = target: RAC-alpha serine/threonine-protein kinase (Homo sapiens) (UniProt P31749); experiment: Inhibition of PKBa at 10 uM
Procedure, shortened: (§1)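 Kinase panel run at Upstate (Dundee). Each compound was tested at 10 µM against each enzyme and reported as % inhibition.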

[2] = Half life in rat at 10 mg/kg, po; format: ADME, organism-based; parameters: dose 10 mg/kg, route oral; conditions: Sprague-Dawley, in vivo
Procedure, shortened: (§2)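 Male Sprague Dawley rats (6-10 weeks) were given 10 mg/kg by oral gavage (2 mg/mL in 1% CMC/0.5% Tween 80, 5 mL/kg). Tail-vein EDTA blood was drawn at 15 and 30 min and 1, 2, 4, 8, 12, 24, 48, 72 h. Plasma was quantified by LC/MS/MS after methanol precipitation. Parameters came from non-compartmental analysis.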

Homo sapiens = species: Homo sapiens; conditions: at 10 µM
[3] = target: Ribosomal protein S6 kinase alpha-5 (Homo sapiens) (UniProt O75582); experiment: Inhibition of MSK1 at 10 uM; procedure, shortened: as §1
[4] = target: MAP kinase-activated protein kinase 2 (Homo sapiens) (UniProt P49137); experiment: Inhibition of MAPKAP-K2 at 10 uM; procedure, shortened: as §1
Sequence of MAP kinase-activated protein kinase 2 (Homo sapiens) (P49137 whole entry, looked up): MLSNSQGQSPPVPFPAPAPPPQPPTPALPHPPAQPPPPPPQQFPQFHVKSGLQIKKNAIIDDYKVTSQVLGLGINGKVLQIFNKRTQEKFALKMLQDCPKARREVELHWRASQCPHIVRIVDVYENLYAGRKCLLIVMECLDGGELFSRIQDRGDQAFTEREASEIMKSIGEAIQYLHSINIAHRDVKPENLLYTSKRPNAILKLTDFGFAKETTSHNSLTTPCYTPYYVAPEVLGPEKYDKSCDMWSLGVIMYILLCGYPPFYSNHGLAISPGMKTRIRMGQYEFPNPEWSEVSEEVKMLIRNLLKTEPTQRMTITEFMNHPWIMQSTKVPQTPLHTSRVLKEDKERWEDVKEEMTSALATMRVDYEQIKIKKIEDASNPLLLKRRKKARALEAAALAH

Rattus norvegicus [5] = experiment: AUC in rat at 10 mg/kg, po; format: ADME, organism-based, Sprague-Dawley, Plasma; parameters: dose 10 mg/kg, route oral; conditions: in vivo; procedure, shortened: as §2
[6] = target: Mitogen-activated protein kinase 14 (Homo sapiens) (UniProt Q16539); experiment: Inhibition of SAPK2a/p38 at 10 uM; procedure, shortened: as §1
Sequence of Mitogen-activated protein kinase 14 (Homo sapiens) (Q16539 whole entry): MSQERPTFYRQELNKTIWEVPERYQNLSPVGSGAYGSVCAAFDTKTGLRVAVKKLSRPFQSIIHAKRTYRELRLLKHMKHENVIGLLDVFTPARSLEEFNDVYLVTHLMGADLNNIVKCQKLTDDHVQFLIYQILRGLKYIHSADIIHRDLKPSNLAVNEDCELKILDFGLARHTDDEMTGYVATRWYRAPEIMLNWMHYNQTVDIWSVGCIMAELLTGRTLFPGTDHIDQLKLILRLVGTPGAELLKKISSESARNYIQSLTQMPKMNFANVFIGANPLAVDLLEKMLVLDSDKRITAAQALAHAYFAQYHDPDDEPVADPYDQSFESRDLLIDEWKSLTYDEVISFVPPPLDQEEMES

[7] = Volume of distribution in rat; format: ADME, organism-based; conditions: Sprague-Dawley, in vivo, read-out: Vdss
Procedure, shortened: (§3)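 Male Sprague Dawley rats (6-10 weeks) received IV 1 mg/kg (10% DMSO/90% saline) and PO 10 mg/kg (1% CMC/0.5% Tween 80). Serial tail-vein plasma was taken up to 24 h (IV) or 72 h (PO) and analysed by LC/MS/MS (9 ng/mL to 20 µg/mL). Parameters were calculated non-compartmentally.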

HT-29 = experiment: Inhibition of ERK phosphorylation in HT29 tumor bearing NCr-nu/nu mice after 4 hrs at 10 mg/kg, po; format: functional; conditions: Mus musculus, HT-29, 4 h
[8] = target: Glycogen synthase kinase-3 beta (Homo sapiens) (UniProt P49841); experiment: Inhibition of GSK3b at 10 uM; procedure, shortened: as §1
Sequence of Glycogen synthase kinase-3 beta (Homo sapiens) (P49841 whole entry, looked up): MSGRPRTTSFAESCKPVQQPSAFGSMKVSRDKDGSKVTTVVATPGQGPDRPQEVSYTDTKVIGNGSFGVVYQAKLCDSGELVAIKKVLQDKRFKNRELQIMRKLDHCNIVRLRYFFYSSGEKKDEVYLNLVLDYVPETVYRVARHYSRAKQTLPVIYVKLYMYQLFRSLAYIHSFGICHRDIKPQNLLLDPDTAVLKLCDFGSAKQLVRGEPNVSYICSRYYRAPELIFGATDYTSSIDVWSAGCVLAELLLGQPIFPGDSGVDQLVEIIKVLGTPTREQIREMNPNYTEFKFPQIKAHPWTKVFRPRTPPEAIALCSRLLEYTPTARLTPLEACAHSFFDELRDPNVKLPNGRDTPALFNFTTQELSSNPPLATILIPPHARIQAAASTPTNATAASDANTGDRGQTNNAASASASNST

[9] = target: Ribosomal protein S6 kinase (P70S6K) (Homo sapiens) (UniProt Q9UBS0+P23443); experiment: Inhibition of p70 S6K at 10 uM; format: protein-complex assay; procedure, shortened: as §1
[10] = target: Casein kinase II (Homo sapiens) (UniProt P67870+P68400+P19784); experiment: Inhibition of CK2 at 10 uM; format: protein-complex assay; procedure, shortened: as §1
[11] = Half life in rat at 1 mg/kg, iv; format: ADME, organism-based; parameters: dose 1 mg/kg, route intravenous; conditions: Sprague-Dawley, in vivo
Procedure, shortened: (§4)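 Male Sprague Dawley rats (6-10 weeks), fed ad lib, dosed IV at 1 mg/kg (1 mg/mL in 10% DMSO/90% normal saline, 1 mL/kg). Tail-vein EDTA blood sampled 1, 5, 15, 30 min and 1, 2, 4, 8, 12, 24 h. Plasma analysed by LC/MS/MS after methanol protein precipitation, range 9 ng/mL to 20 µg/mL. Parameters derived by non-compartmental analysis.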

[12] = target: T1, Lymphokine-activated killer T-cell-originated protein kinase (Homo sapiens) (UniProt Q96KB5); experiment: Inhibition of PBK at 10 uM; procedure, shortened: as §1
T1 sequence (whole entry): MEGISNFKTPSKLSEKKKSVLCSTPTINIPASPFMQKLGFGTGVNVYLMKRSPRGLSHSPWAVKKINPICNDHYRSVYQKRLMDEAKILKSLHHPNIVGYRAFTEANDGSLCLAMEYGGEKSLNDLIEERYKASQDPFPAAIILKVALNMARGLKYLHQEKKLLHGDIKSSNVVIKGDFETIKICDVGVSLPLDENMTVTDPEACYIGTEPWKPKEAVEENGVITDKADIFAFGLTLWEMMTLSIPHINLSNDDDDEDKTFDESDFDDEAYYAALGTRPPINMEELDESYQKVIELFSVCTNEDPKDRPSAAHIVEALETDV

[13] = Clearance in rat; format: ADME, organism-based; conditions: Sprague-Dawley, in vivo; procedure, shortened: as §3
Malme-3M [14] = experiment: Inhibition of basal ERK phosphorylation in Malme-3M cells; format: functional, Homo sapiens
[15] = target: Ribosomal protein S6 kinase alpha-1 (Homo sapiens) (UniProt Q15418); experiment: Inhibition of MAPKAP-K1a at 10 uM; procedure, shortened: as §1
Sequence of Ribosomal protein S6 kinase alpha-1 (Homo sapiens) (Q15418 whole entry): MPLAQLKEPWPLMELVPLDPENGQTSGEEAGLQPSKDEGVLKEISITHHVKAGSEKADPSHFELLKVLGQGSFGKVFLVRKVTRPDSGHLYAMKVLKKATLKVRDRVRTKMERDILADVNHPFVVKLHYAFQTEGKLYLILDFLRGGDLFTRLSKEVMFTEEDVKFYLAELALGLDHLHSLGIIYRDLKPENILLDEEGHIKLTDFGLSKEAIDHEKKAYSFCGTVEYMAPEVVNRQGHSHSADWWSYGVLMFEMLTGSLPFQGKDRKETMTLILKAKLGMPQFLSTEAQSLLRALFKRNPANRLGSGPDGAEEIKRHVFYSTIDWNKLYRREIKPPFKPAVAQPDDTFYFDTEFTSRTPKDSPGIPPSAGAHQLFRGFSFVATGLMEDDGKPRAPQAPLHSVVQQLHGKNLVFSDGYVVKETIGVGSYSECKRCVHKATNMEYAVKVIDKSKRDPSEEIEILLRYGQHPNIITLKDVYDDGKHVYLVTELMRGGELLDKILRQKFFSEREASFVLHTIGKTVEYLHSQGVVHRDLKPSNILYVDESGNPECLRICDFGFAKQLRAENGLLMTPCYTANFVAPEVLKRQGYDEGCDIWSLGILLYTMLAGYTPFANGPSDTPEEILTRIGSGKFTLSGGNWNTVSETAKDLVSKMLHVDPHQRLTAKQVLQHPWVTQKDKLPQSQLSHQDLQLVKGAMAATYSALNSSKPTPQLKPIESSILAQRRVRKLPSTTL

[16] = target: Mitogen-activated protein kinase 1 (Homo sapiens) (UniProt P28482); experiment: Inhibition of MAPK2/ERK2 at 10 uM; procedure, shortened: as §1
Sequence of Mitogen-activated protein kinase 1 (Homo sapiens) (P28482 whole entry): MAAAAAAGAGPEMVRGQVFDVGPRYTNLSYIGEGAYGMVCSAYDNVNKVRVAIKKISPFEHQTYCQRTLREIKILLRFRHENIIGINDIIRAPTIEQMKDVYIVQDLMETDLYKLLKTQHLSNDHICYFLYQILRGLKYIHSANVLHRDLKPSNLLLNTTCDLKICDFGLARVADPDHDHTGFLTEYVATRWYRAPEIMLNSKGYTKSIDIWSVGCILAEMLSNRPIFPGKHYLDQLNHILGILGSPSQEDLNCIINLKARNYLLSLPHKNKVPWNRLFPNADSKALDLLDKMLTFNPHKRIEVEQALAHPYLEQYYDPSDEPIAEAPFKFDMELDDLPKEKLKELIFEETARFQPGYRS

Malme-3M [17] = experiment: Inhibition of cellular viability of Malme-3M cells; format: functional, Homo sapiens
[18] = target: cAMP-dependent protein kinase (PKA) (Homo sapiens) (UniProt P22694+P17612+P22612); experiment: Inhibition of PKA at 10 uM; format: protein assay; procedure, shortened: as §1
[19] = target: Protein kinase C alpha type (Homo sapiens) (UniProt P17252); experiment: Inhibition of PKCa at 10 uM; procedure, shortened: as §1
[20] = target: T2, Serine/threonine-protein kinase Chk1 (Homo sapiens) (UniProt O14757); experiment: Inhibition of CHK1 at 10 uM; procedure, shortened: as §1
T2 sequence (whole entry): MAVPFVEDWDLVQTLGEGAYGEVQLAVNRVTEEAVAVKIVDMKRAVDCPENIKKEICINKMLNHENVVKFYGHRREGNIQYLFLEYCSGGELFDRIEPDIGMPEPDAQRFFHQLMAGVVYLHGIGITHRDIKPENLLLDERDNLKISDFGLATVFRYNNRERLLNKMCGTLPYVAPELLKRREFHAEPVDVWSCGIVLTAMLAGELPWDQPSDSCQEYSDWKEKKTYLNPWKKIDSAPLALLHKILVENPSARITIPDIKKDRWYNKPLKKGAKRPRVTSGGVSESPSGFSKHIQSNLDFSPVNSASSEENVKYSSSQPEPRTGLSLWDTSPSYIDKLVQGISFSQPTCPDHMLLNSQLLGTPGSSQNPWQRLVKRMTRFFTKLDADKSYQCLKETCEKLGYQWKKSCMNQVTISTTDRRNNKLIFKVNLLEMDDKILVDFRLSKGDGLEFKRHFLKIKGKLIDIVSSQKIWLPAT

[21] = target: Rho-associated protein kinase 2 (Homo sapiens) (UniProt O75116); experiment: Inhibition of ROCK 2 at 10 uM; procedure, shortened: as §1
Sequence of Rho-associated protein kinase 2 (Homo sapiens) (O75116 whole entry, looked up): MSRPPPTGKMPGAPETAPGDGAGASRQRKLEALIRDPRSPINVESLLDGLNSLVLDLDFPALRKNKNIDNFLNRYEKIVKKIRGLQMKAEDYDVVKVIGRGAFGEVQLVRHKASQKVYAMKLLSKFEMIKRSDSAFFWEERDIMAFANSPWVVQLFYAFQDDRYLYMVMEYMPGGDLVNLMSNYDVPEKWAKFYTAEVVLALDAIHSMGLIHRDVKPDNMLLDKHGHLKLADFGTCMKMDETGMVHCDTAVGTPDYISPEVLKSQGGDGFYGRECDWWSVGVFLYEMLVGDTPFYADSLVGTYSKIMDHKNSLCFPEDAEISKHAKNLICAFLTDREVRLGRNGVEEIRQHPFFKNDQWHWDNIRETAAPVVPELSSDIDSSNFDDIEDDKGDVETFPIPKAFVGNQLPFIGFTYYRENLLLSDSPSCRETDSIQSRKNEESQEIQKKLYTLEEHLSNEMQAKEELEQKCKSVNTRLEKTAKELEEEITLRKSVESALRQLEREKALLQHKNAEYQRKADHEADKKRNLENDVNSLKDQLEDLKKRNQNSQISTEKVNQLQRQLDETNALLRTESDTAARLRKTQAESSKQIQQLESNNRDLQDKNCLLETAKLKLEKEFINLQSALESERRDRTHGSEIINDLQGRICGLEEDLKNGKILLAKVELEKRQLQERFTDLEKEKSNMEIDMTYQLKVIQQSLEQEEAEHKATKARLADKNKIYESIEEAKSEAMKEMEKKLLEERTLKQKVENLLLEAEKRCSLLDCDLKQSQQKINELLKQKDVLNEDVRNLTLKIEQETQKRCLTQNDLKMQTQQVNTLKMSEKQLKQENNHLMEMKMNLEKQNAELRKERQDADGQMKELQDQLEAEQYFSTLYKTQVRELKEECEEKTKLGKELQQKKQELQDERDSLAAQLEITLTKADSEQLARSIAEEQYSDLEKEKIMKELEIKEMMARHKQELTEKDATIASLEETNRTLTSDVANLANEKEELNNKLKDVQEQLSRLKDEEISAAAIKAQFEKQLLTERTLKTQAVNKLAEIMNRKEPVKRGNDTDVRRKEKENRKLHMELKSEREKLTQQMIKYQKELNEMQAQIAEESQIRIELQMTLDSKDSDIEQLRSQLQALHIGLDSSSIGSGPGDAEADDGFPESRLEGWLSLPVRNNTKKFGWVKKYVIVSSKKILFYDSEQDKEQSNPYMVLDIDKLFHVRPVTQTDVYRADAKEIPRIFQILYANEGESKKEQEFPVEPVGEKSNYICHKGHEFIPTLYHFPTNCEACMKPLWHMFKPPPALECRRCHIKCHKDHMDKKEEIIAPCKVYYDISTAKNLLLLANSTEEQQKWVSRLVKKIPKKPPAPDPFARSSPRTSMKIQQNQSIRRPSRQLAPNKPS

[22] = Oral bioavailability in rat; format: ADME, organism-based; conditions: Sprague-Dawley, in vivo; procedure, shortened: as §3
[23] = Clearance in presence of human hepatocytes; format: ADME, cell-based, Liver, Hepatocyte
Procedure, shortened: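 Human hepatocytes (fresh or cryopreserved) diluted to 2 x 10⁶ viable cells/mL in supplemented Krebs-Henseleit buffer pH 7.3, mixed 1:1 with 2 µM compound working solution. Incubated at 37 °C, 5% CO₂, duplicates, one plate per timepoint. Quenched with labetalol internal standard and centrifuged; compound remaining measured by LC-MS/MS (ESI+, MRM).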

[24] = target: AMP-activated protein kinase, AMPK (Homo sapiens) (UniProt P54646+O43741+P54619+Q9UGJ0+Q9Y478+Q13131+Q9UGI9); experiment: Inhibition of AMPK at 10 uM; format: protein-complex assay; procedure, shortened: as §1
Rattus norvegicus [25] = experiment: AUC in rat at 1 mg/kg, iv; format: ADME, organism-based, Sprague-Dawley, Plasma; parameters: dose 1 mg/kg, route intravenous; conditions: in vivo; procedure, shortened: as §4
[26] = target: Cyclin-dependent kinase 2/cyclin A (Homo sapiens) (UniProt P24941+P20248+P78396); experiment: Inhibition of CDK2/cyclin A at 10 uM; format: protein-complex assay; procedure, shortened: as §1

Sequence of RAC-alpha serine/threonine-protein kinase (Homo sapiens) (P31749 whole entry): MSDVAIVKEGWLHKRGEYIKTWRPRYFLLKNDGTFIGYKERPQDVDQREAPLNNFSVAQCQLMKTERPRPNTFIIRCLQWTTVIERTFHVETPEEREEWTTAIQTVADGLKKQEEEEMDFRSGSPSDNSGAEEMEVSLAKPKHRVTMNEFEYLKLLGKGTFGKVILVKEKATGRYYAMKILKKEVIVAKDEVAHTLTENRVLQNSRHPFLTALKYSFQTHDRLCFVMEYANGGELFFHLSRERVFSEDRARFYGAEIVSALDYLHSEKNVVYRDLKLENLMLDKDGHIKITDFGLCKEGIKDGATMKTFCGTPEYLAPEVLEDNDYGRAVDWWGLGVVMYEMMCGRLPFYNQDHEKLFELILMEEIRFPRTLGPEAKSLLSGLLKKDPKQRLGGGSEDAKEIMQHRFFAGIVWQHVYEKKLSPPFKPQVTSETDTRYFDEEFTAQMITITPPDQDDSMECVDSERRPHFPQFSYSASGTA

| SMILES | inhibition [1] [%] | half-life [2] [h] | inhibition (Homo sapiens) [%] | inhibition [3] [%] | inhibition [4] [%] | AUC (Rattus norvegicus [5]) [ng·h/mL] | inhibition [6] [%] | Vd [7] [L/kg] | inhibition in vivo at 10 mg/kg (HT-29) [%] | inhibition [8] [%] | inhibition [9] [%] | inhibition [10] [%] | half-life [11] [h] | inhibition [12] [%] | clearance [13] [mL/min/kg] | Activity (Malme-3M [14]) [nM] | inhibition [15] [%] | inhibition [16] [%] | Activity (Malme-3M [17]) [nM] | inhibition [18] [%] | further results |
| --- | --- | --- | --- | --- | --- | --- | --- | --- | --- | --- | --- | --- | --- | --- | --- | --- | --- | --- | --- | --- | --- |
| CONC(=O)c1cn(C)c(=O)c(C)c1Nc1ccc(Br)cc1F | 12 | 4.7 | -9 | 6 | 1 | 88300 | 3 | 0.4 | > 80 | 12 | -2 | -4 | 3.5 | -4 | 1.5 | 39 | -8 | -9 | 265 | -7 | inhibition [19]: 0%; inhibition [20]: -3%; inhibition [21]: 10%; bioavailability [22]: 73%; CLhep predicted [23]: 5 mL/min/kg; inhibition [24]: -4%; AUC (Rattus norvegicus [25]): 11500 ng·h/mL; inhibition [26]: 8% |
| CCONC(=O)c1cn(C)c(=O)c(C)c1Nc1ccc(Br)cc1F | 6 | 4.7 | -3 | 5 | 14 | 75000 | -3 | 0.4 | > 80 | 15 | -1 | 4 | 2.5 | 3 | 1.9 | 10.6 | 3 | 6 | 118 | -1 | inhibition [19]: 7%; inhibition [20]: 8%; inhibition [21]: 13%; bioavailability [22]: 80%; CLhep predicted [23]: 5 mL/min/kg; inhibition [24]: 2%; AUC (Rattus norvegicus [25]): 8900 ng·h/mL; inhibition [26]: 20% |
| Cc1c(Nc2ccc(Br)cc2F)c(C(=O)NOCCO)cn(C)c1=O | -4 | 3 | -7 | 2 | 8 | 12000 | 20 | 1.1 | > 80 | 17 | 18 | -1 | 1.6 | -8 | 8 | 2 | -9 | 6 | 11 | 15 | inhibition [19]: -3%; inhibition [20]: 11%; inhibition [21]: 13%; bioavailability [22]: 53%; CLhep predicted [23]: 6 mL/min/kg; inhibition [24]: 19%; AUC (Rattus norvegicus [25]): 2260 ng·h/mL; inhibition [26]: 9% |
